Assay [1] addresses Acetylcholinesterase (Electrophorus electricus, UniProt O42275). Nature of the assay: Inhibition of electric eel AChE after 15 mins by Ellman's method. (Ellman's reagent forms a yellow product with free thiols.)
Assay [2] addresses Cholinesterase (Equus caballus, UniProt P81908). Nature of the assay: Inhibition of horse serum BChE after 15 mins by Ellman's method.
The nature of assay [3]: Selectivity ratio of IC50 for electric eel AChE to IC50 for horse serum BChE. An outline of the steps: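 Ellman assay for each enzyme: enzyme, DTNB and test compound in 0.1 M potassium phosphate buffer, pH 8.0, pre-incubated 15 min at 37 °C. Started with ATC (AChE) or BTC (BChE) and read at 412 nm for 1 min. Five compound concentrations, each in triplicate; DMSO reference, enzyme-free blank. Ratio taken from the two IC50 values.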

Assay [4] addresses Acetylcholinesterase (Electrophorus electricus) (UniProt O42275). The experiment in a line: Mixed-type inhibition of electric eel AChE at 50 to 100 nM by Lineweaver-Burke plot analysis. An outline of the steps:
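Ellman assay: enzyme, DTNB and inhibitor in 0.1 M potassium phosphate buffer, pH 8.0, pre-incubated 15 min at 37 °C. Reaction started with acetylthiocholine at 100–400 (unit unclear) and followed by absorbance at 412 nm. Inhibitor absent or at two levels. Inhibition type assigned from Lineweaver–Burk plots (1/V versus 1/[S]).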

Assay [5] has as its target Cholinesterase (Equus caballus) (UniProt P81908). The experiment in a line: Mixed-type inhibition of horse serum BChE at 10 to 20 nM by Lineweaver-Burke plot analysis. An outline of the steps:
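Ellman assay: enzyme, DTNB and inhibitor in 0.1 M potassium phosphate buffer, pH 8.0, pre-incubated 15 min at 37 °C. Reaction started with butyrylthiocholine at 100–500 (unit unclear) and followed by absorbance at 412 nm. Inhibitor absent or at two levels. Inhibition type assigned from Lineweaver–Burk plots (1/V versus 1/[S]).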

The source made the active and inactive calls. No cut-off for these calls is given here.

For orientation: IC50 means the concentration that inhibits the measured activity by half. High values mean a need for much substance, low ones inhibition by little substance.

Acetylcholinesterase, sequence (O42275 whole entry): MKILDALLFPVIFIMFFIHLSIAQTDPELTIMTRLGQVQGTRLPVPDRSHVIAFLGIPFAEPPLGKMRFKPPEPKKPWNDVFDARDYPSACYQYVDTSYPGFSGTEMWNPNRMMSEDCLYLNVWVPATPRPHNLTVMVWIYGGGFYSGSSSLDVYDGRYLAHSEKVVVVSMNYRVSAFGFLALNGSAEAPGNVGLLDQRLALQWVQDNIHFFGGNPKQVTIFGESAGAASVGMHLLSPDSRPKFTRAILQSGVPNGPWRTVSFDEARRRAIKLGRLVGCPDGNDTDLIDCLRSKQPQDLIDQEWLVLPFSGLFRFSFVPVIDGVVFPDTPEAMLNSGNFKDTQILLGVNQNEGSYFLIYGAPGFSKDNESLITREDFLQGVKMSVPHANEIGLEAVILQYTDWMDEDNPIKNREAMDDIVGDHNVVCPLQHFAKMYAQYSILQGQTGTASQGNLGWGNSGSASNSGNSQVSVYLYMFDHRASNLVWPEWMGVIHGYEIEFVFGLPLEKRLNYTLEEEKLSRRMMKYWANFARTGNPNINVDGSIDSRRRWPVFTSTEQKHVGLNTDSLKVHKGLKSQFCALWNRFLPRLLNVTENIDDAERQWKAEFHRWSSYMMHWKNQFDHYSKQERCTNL
Cholinesterase, sequence (P81908 whole entry): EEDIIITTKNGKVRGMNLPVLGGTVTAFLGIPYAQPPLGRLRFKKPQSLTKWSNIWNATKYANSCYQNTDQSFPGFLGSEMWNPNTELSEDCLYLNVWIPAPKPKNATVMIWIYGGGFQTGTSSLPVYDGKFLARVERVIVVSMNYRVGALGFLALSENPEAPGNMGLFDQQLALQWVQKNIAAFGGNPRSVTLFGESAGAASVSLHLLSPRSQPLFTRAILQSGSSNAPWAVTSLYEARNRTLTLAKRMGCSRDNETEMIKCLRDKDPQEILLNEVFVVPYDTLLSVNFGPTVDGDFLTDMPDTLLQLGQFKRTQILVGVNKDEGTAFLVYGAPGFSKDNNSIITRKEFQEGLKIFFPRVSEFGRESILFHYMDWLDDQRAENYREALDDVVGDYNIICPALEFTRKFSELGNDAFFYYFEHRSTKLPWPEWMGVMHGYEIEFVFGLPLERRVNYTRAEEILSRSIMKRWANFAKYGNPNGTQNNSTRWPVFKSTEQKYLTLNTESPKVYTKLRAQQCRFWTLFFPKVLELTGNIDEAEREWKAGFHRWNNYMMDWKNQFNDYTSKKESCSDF
Acetylcholinesterase (Electrophorus electricus), sequence (O42275 24-633 limits assumed): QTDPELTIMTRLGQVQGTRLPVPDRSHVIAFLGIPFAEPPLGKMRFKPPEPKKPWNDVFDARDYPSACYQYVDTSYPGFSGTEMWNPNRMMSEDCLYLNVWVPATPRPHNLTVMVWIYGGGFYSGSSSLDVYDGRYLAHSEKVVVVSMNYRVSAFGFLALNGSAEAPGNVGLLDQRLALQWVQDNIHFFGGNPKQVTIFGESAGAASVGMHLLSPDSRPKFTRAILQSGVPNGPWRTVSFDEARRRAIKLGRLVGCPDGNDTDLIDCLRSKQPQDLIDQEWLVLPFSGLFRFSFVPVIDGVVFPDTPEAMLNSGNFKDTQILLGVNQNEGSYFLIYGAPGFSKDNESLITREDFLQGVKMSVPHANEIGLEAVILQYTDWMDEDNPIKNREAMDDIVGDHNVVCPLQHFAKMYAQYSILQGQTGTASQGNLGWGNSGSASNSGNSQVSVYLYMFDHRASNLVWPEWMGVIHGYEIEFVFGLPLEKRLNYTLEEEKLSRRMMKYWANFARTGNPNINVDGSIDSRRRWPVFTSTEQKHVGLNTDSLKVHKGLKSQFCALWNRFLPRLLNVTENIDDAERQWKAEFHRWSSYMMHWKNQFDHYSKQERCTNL
Cholinesterase (Equus caballus), sequence (P81908 whole entry): as the sequence (P81908 whole entry) above

With `CCCCN(CCCC)CCCCCCCCOc1ccc(CN(CC)CC)cc1`, the IC50 came to 140 nM in assay [1] and 17 nM in assay [2]. Also, the Ratio IC50 in assay [3] was determined as 8.45.

Take `CCN(CC)CCCCCCOc1ccc(CN(CC)CC)cc1`: the IC50 is 960 nM in assay [1] and 1660 nM in assay [2]. In addition, the Ratio IC50 in assay [3] was 0.58.

With `CCN(CC)Cc1ccc(OCCCCCN2CCN(C)CC2)cc1`, the IC50 in assay [1] turned out to be 2480 nM; in assay [2] it was 9350 nM. The Ratio IC50 in assay [3] stood at 0.27.

Turning to `CCN(CC)Cc1ccc(OCCCCN2CCCC2)cc1`, the IC50 was 3420 nM in assay [1] and 1400 nM in assay [2]. For the same compound, the Ratio IC50 in assay [3] was 2.44.

Consider `CCN(CC)Cc1ccc(OCCCCCCN2CCCC2)cc1`, for which the IC50 in assay [1] is 440 nM; in assay [2] it was 1280 nM. Moreover, in assay [3], the Ratio IC50 came out at 0.34.

With `CCN(CC)Cc1ccc(OCCCCCCCCCCN2CCCCC2)cc1`, the figures for the IC50 in assay [1] and in assay [2] were 600 nM and 78 nM, respectively. Also, the Ratio IC50 in assay [3] amounted to 7.66.

Take `CCCCN(CCCC)CCCCCCCCCCOc1ccc(CN(CC)CC)cc1`: the IC50 amounted to 260 nM in assay [1] and 15 nM in assay [2]. The Ratio IC50 in assay [3] amounted to 16.5.

Take `CCN(CC)CCCCCOc1ccc(CN(CC)CC)cc1`: the results for the IC50 in assay [1] and in assay [2] were 8370 nM and 4420 nM, respectively. In assay [3], the Ratio IC50 was 1.89.

Consider `CCN(CC)Cc1ccc(OCCCCCCN2CCN(C)CC2)cc1`, for which the values for the IC50 in assay [1] and in assay [2] were 1820 nM and 3760 nM, respectively. The Ratio IC50 in assay [3] came to 0.48.

As for `CCN(CC)Cc1ccc(OCCCCCCN2CCCCC2)cc1`, the IC50 in assay [1] was determined as 890 nM; in assay [2], 1370 nM. Further, the Ratio IC50 in assay [3] stood at 0.65.

In the case of `CCCN(CCC)CCCCCCCCOc1ccc(CN(CC)CC)cc1`, the IC50 turned out to be 170 nM in assay [1] and 9.1 nM in assay [2]. Moreover, the Ratio IC50 in assay [3] stood at 18.8.

In the case of `CCN(CC)Cc1ccc(OCCN2CCN(C)CC2)cc1`, the IC50 in assay [1] came to 11500 nM; in assay [2] it was 20300 nM. In assay [3], the Ratio IC50 was 0.56.

On to `CCN(CC)Cc1ccc(OCCCCCCCCCCN2CCCC2)cc1`, for which the IC50 turned out to be 300 nM in assay [1] and 68 nM in assay [2]. Besides, the Ratio IC50 in assay [3] amounted to 4.41.

Take `CCCN(CCC)CCCCCCOc1ccc(CN(CC)CC)cc1`: the values for the IC50 in assay [1] and in assay [2] were 2160 nM and 1340 nM, respectively. Moreover, the Ratio IC50 in assay [3] turned out to be 1.61.

For `CCN1CCN(CCCCCCOc2ccc(CN(CC)CC)cc2)CC1`, the figures for the IC50 in assay [1] and in assay [2] were 1620 nM and 2200 nM, respectively. The Ratio IC50 in assay [3] turned out to be 0.74.

Consider `CCN(CC)CCCCCCCCOc1ccc(CN(CC)CC)cc1`, for which the IC50 in assay [1] came to 140 nM; in assay [2], 48 nM. In addition, the Ratio IC50 in assay [3] is 2.99.

In the case of `CCN(CC)Cc1ccc(OCCCCCCCCN2CCCC2)cc1`, the IC50 in assay [1] was determined as 84 nM; in assay [2] it was 15 nM. Moreover, the Ratio IC50 in assay [3] was 5.42.

Take `CCCN(CCC)CCCCOc1ccc(CN(CC)CC)cc1`: the IC50 was determined as 13700 nM in assay [1] and 11700 nM in assay [2]. For the same compound, the Ratio IC50 in assay [3] is 1.17.

As to `CCN(CC)Cc1ccc(OCCCCCN2CCCCC2)cc1`, the IC50 in assay [1] came to 4310 nM; in assay [2], 670 nM. Moreover, the Ratio IC50 in assay [3] is 6.44.

Take `CCN(CC)CCCCCCCCCCOc1ccc(CN(CC)CC)cc1`: the IC50 in assay [1] was determined as 310 nM; in assay [2], 27 nM. In assay [3], the Ratio IC50 stood at 11.3.

`CCCCN(CCCC)CCCCCCOc1ccc(CN(CC)CC)cc1`: the IC50 is 670 nM in assay [1] and 230 nM in assay [2]. Further, in assay [3], the Ratio IC50 was 2.92.

Consider `CCCCN(CCCC)CCCCCOc1ccc(CN(CC)CC)cc1`, for which the IC50 was 2460 nM in assay [1] and 1900 nM in assay [2]. Besides, the Ratio IC50 in assay [3] is 1.29.

`CCN(CC)Cc1ccc(OCCCCN2CCN(C)CC2)cc1`: the IC50 in assay [1] was 5580 nM; in assay [2] it was 9730 nM. The Ratio IC50 in assay [3] was determined as 0.57.

For the compound `CCN1CCN(CCCCCCCCCCOc2ccc(CN(CC)CC)cc2)CC1`, the IC50 in assay [1] came out at 580 nM; in assay [2], 190 nM. In addition, the Ratio IC50 in assay [3] turned out to be 3.1.

`CCN(CC)Cc1ccc(OCCCCCCCCCCN2CCN(C)CC2)cc1`: the IC50 is 540 nM in assay [1] and 33 nM in assay [2]. In assay [3], the Ratio IC50 was determined as 16.5.

As for `CCN(CC)Cc1ccc(OCCCCCCCCN2CCN(C)CC2)cc1`, the half-inhibitory concentration (IC50) in assay [1] was 210 nM; in assay [2] it was 11 nM. Further, the Ratio IC50 in assay [3] is 18.6.

`CCN(CC)Cc1ccc(OCCCCCCCCN2CCCCC2)cc1`: the values for the IC50 in assay [1] and in assay [2] were 92 nM and 7.3 nM, respectively. The inhibition result in assay [4] is “Active”. In addition, in assay [3], the Ratio IC50 was 12.5. Further, in assay [5], the outcome was Active.

As for `CCN(CC)Cc1ccc(OCCCCCN2CCCC2)cc1`, the IC50 in assay [1] came to 500 nM; in assay [2], 1540 nM. The Ratio IC50 in assay [3] turned out to be 0.32.

`CCN(CC)Cc1ccc(OCCN2CCCCC2)cc1`: the values for the IC50 in assay [1] and in assay [2] were 13700 nM and 10100 nM, respectively. Also, the Ratio IC50 in assay [3] stood at 1.35.

For `CCCN(CCC)CCCCCCCCCCOc1ccc(CN(CC)CC)cc1`, the IC50 in assay [1] is 340 nM; in assay [2], 26 nM. The Ratio IC50 in assay [3] was found to be 13.1.

As to `CCN(CC)Cc1ccc(OCCCCN2CCCCC2)cc1`, the IC50 in assay [1] amounted to 6740 nM; in assay [2], 710 nM. Further, the Ratio IC50 in assay [3] was 9.4.

Regarding `CCCCN(CCCC)CCCCOc1ccc(CN(CC)CC)cc1`, the IC50 stood at 10300 nM in assay [1] and 2520 nM in assay [2]. The Ratio IC50 in assay [3] was 4.01.

For the compound `CCN(CC)CCCCOc1ccc(CN(CC)CC)cc1`, the results for the IC50 in assay [1] and in assay [2] were 10600 nM and 2740 nM, respectively. Also, the Ratio IC50 in assay [3] is 3.87.

On to `CCN1CCN(CCCCCOc2ccc(CN(CC)CC)cc2)CC1`, for which the IC50 in assay [1] was determined as 1760 nM; in assay [2], 3080 nM. In addition, the Ratio IC50 in assay [3] was 0.57.

In the case of `CCN1CCN(CCCCCCCCOc2ccc(CN(CC)CC)cc2)CC1`, the IC50 in assay [1] stood at 77 nM; in assay [2] it was 14 nM. The Ratio IC50 in assay [3] was 5.38.

Regarding `CCCN(CCC)CCCCCOc1ccc(CN(CC)CC)cc1`, the IC50 in assay [1] was 5590 nM; in assay [2] it was 1780 nM. In addition, in assay [3], the Ratio IC50 came out at 3.13.
